Among the data in ChEMBL document CHEMBL4184319, “Fluorescent-Labeled Selective Adenosine A2B Receptor Antagonist Enables Competition Binding Assay by Flow Cytometry” (J Med Chem, 2018) are Ki, Activity and Ratio Ki values, retold here.

The target in one assay is T1, Adenosine receptor A1 (Homo sapiens, UniProt P30542).
T1 sequence (P30542 whole entry): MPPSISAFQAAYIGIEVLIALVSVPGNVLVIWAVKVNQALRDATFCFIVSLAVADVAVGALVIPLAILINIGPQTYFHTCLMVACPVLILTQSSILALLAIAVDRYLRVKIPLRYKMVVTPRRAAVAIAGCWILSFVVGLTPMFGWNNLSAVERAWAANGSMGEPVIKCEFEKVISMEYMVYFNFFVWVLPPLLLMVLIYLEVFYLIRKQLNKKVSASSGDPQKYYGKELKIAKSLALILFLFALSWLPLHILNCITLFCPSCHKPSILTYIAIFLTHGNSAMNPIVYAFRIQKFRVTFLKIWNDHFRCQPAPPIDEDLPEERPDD
Description: Displacement of [3H]CCPA from recombinant human adenosine A1 receptor expressed in CHO cell membranes after 90 mins by liquid scintillation counting method. A digest of the protocol: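 [³H]CCPA (1 nM) used with rat brain cortical or human A1-CHO membranes, 90 min at rt. Membranes pre-incubated 10-15 min with ADA 0.12 IU/mL. Nonspecific binding defined with 10 µM CADO. Compounds dissolved in DMSO, 2.5 % final. Filtration on GF/B filters with ice-cold Tris-HCl washes, then scintillation counting. Curves used 6-7 concentrations spanning 3 log units. At least three experiments, in duplicate (human) or triplicate (rat).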
Background: In a radioligand displacement assay an active substance lowers the binding of a labelled ligand.

The target in the next assay is T2, Adenosine receptor A2b (Mus musculus, UniProt Q60614).
T2 sequence (Q60614 whole entry): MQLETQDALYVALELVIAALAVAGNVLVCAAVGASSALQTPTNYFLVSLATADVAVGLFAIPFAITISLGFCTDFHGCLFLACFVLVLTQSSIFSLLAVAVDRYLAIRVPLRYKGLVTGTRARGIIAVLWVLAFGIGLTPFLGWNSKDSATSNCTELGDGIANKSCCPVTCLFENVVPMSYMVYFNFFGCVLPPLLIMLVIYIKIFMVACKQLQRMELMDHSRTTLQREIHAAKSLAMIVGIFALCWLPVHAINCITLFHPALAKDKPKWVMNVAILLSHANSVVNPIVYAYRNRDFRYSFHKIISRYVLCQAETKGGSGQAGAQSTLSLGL
Description: Displacement of [3H]PSB-603 from recombinant mouse adenosine A2B receptor expressed in CHO cell membranes after 75 mins by liquid scintillation counting method. A digest of the protocol: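 [³H]PSB-603 (0.3 nM) used with CHO membranes expressing human, mouse or rat A2BAR, 75 min at rt. Membranes pre-incubated 10-15 min with ADA 0.12 IU/mL. Nonspecific binding defined with 10 µM DPCPX. DMSO 2.5 % final. Filtration on GF/B with ice-cold 50 mM Tris-HCl pH 7.4 containing 0.1 % BSA, then scintillation counting. Curves used 6-7 concentrations over 3 log units. At least three experiments.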

The target in assay [1] is T3, Adenosine receptor A2b (Homo sapiens) (UniProt P29275).
T3 sequence (whole entry): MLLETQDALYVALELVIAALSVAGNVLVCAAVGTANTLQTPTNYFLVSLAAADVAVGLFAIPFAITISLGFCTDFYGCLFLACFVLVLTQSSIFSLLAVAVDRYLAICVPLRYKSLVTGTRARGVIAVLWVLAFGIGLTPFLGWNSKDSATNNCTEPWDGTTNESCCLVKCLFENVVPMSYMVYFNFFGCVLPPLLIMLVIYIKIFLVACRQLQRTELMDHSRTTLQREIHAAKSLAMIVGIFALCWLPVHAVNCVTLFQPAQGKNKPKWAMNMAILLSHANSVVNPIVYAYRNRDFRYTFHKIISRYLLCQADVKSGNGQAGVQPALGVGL
The assay is described as follows: Binding affinity to recombinant human adenosine A2B receptor expressed in CHO cell membranes at 100 nM after 15 mins in presence of PSB-603 by confocal microscopic method. The assay is classed as cell-based. A digest of the protocol: (§1)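 Live CHO cells stably expressing human A2BAR (or wild-type CHO as control) grown on chambered coverslips to about 80 % confluency. Incubated with fluorescent ligand (100 nM) for 15 min at 37°C, alone or after 30 min pre-incubation with PSB-603 (100 nM) or DPCPX (1 µM). Confocal laser scanning imaging with identical settings across conditions. Three similar experiments.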

The nature of assay [2]: Selectivity ratio of Ki for recombinant human adenosine A1 receptor expressed in CHO cell membranes to Ki for recombinant rat adenosine A2B receptor expressed in CHO cell membranes. Format: cell-based.
Assay [3] is described as follows: Selectivity ratio of Ki for recombinant human adenosine A2A receptor expressed in HEK cell membranes to Ki for recombinant rat adenosine A2B receptor expressed in CHO cell membranes. The assay is classed as cell-based.
The target of assay [4] is T3, Adenosine receptor A2b (Homo sapiens). The assay is described as follows: Binding affinity to recombinant human adenosine A2B receptor expressed in CHO cell membranes at 100 nM after 15 mins in presence of DPCPX by confocal microscopic method. The assay is classed as cell-based. A digest of the protocol: as §1
For assay [5], the species on record is Homo sapiens. The assay is described as follows: Selectivity ratio of Ki for recombinant human adenosine A3 receptor expressed in CHO cell membranes to Ki for recombinant human adenosine A2B receptor expressed in CHO cell membranes. The assay is classed as cell-based.
Another assay has as its target T4, Adenosine receptor A3 (Homo sapiens, UniProt P0DMS8).
T4 sequence (P0DMS8 whole entry): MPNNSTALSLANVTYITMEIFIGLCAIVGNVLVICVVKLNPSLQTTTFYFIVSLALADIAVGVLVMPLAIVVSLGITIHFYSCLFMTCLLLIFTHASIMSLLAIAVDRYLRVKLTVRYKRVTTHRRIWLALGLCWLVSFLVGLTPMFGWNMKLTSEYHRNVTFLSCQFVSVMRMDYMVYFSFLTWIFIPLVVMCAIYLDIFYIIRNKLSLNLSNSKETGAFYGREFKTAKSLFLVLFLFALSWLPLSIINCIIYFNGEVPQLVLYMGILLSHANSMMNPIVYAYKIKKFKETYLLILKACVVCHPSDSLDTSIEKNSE
The assay is described as follows: Displacement of [3H]PSB-11 from recombinant human adenosine A3 receptor expressed in CHO cell membranes after 45 mins by liquid scintillation counting method. A digest of the protocol:
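Human A3-CHO membranes incubated with [³H]PSB-11 (1 nM) for 45 min at rt, after 10-15 min pre-incubation with ADA 0.12 IU/mL. Nonspecific binding defined with 100 µM R-PIA. DMSO 2.5 % final. GF/B filtration, then scintillation counting. Curves used 6-7 concentrations over 3 log units. At least three experiments in duplicate.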

Assay [6] is described as follows: Selectivity ratio of Ki for recombinant human adenosine A1 receptor expressed in CHO cell membranes to Ki for recombinant mouse adenosine A2B receptor expressed in CHO cell membranes. The assay is classed as cell-based.
The species entered for assay [7] is Homo sapiens. The assay is described as follows: Selectivity ratio of Ki for recombinant human adenosine A2A receptor expressed in HEK cell membranes to Ki for recombinant human adenosine A2B receptor expressed in CHO cell membranes. Format: cell-based.
Assay [8] can be described thus: Selectivity ratio of Ki for recombinant human adenosine A3 receptor expressed in CHO cell membranes to Ki for recombinant mouse adenosine A2B receptor expressed in CHO cell membranes. Format: cell-based.
A short description of assay [9]: Selectivity ratio of Ki for adenosine A2A receptor in rat brain striatal membranes to Ki for recombinant human adenosine A2B receptor expressed in CHO cell membranes. Format: cell-based.
A short description of assay [10]: Selectivity ratio of Ki for recombinant human adenosine A2A receptor expressed in HEK cell membranes to Ki for recombinant mouse adenosine A2B receptor expressed in CHO cell membranes. The assay is classed as cell-based.

Activity calls are given as the source filed them. The calls are words filed in the database; no cut-off is given here. Bounds are passed on as bounds.

Usually Ki stands for the dissociation constant of the complex between target and ligand, obtained from inhibition or displacement. Regarding `CCCn1c(=O)[nH]c2nc(-c3ccc(OCC(=O)NCCC4=C5C(C)=CC(C)=[N+]5[B-](F)(F)n5c(C)cc(C)c54)cc3)[nH]c2c1=O`, the Ki is not below 10 µM at Adenosine receptor A1, 0.00132 µM at Adenosine receptor A2b and more than 10 µM on Adenosine receptor A3. The outcome in assay [1] and in assay [4] was inactive. The Ratio Ki in assay [2] is more than 1000; in [3], more than 1000; in the assay filed under Homo sapiens [5], more than 1000; in assay [6], more than 1000; in the assay filed under Homo sapiens [7], more than 150; in assay [8] it was more than 1000. The results for the Ratio Ki in [9] and in [10] were more than 150 and more than 1000, respectively.
